The results in this text go back to ChEMBL document CHEMBL1122479, “Nucleic acid related compounds. 40. Synthesis and biological activities of 5-alkynyluracil nucleosides” (1983).

What all share (type): functional
The test system of experiment [1] is L1210. Nature of the experiment: Concentration required to reduce leukemia L1210 cell growth […]. As to conditions: Mus musculus, read-out: ID50 (the source's name).
Experiment [2] concerns PRK. Nature of the experiment: Concentration required to reduce Herpes simplex virus type 1 induced cytopathogenicity in primary rabbit kidney (PRK) cell cultures. Particulars: Human alphaherpesvirus 1, PRK; read-out: ID50 (the source's name). Background: Damage to the host cells serves as the signal in cytopathic effect assays.
Experiment [3] relates to PRK. Nature of the experiment: Concentration required to reduce Herpes simplex virus type 2 induced cytopathogenicity in primary rabbit kidney (PRK) cell cultures. Particulars: Human alphaherpesvirus 2, PRK; read-out: ID50 (the source's name).
In experiment [4] the test system is PRK. Nature of the experiment: Concentration required to reduce Vaccinia virus induced cytopathogenicity in primary rabbit kidney (PRK) cell cultures. Particulars: Orthopoxvirus vaccinia, read-out: ID50 (the source's name).
Experiment [5] has as its system PRK. Nature of the experiment: Inhibitory activity against incorporation of deoxy-[1',2'-3H]uridine (dUrd) into the DNA of uninfected primary rabbit kidney (PRK) cell cultures. Particulars: Oryctolagus cuniculus, read-out: ID50 (the source's name). The method, boiled down: (§1)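 Uninfected primary rabbit kidney cells were used as a cytotoxicity measure. Incorporation of [methyl-3H]dThd or [1',2'-3H]dUrd into cellular DNA was followed with compound present.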

Experiment [6] deals with PRK. Nature of the experiment: Inhibitory activity against incorporation of deoxy-[methyl.3H-]-thymidine (dThd) into the DNA of uninfected primary rabbit kidney (PRK) cell cultures. Particulars: Oryctolagus cuniculus, read-out: ID50 (the source's name). The method, boiled down: as §1
Experiment [7] deals with L1210. Nature of the experiment: Inhibitory activity against incorporation of deoxy-[methyl.3H-]-thymidine (dThd) into the DNA of murine leukemia L1210 cell cultures. Particulars: Mus musculus, read-out: ID50 (the source's name).

Values after ≈ are worked out from the molar mass of the structure shown. A value given as a limit tells only on which side of the number the result lay.

Take `CCC#Cc1cn([C@H]2C[C@H](O)[C@@H](CO)O2)c(=O)[nH]c1=O`: the IC50 is above 1000 µg/mL in the experiment with L1210 [1]; 4 µg/mL (≈ 14.3 µM) with PRK [2]; 32 µg/mL (≈ 114 µM) in the experiment on PRK [3]; 7 µg/mL (≈ 25 µM) in the experiment with PRK [4]; 2 µg/mL (≈ 7.14 µM) in the experiment on PRK [5]; 13 µg/mL (≈ 46.4 µM) with PRK [6].

With `COCC#Cc1cn([C@H]2C[C@H](O)[C@@H](CO)O2)c(=O)[nH]c1=O`, the IC50 in the experiment with L1210 [1] came to 254 µg/mL (≈ 857 µM); in the experiment with PRK [2] it was 1 µg/mL (≈ 3.38 µM); in the experiment with PRK [3], 2 µg/mL (≈ 6.75 µM); with PRK [4] it was 2 µg/mL (≈ 6.75 µM); in the experiment with PRK [5] it was 2 µg/mL (≈ 6.75 µM); in the experiment on PRK [6] it was 16 µg/mL (≈ 54 µM).

Regarding `Cc1ccc(S(=O)(=O)OCCC#Cc2cn([C@H]3C[C@H](O)[C@@H](CO)O3)c(=O)[nH]c2=O)cc1`, the IC50 in the experiment with L1210 [7] is 112 µg/mL (≈ 249 µM); with L1210 [1], above 200 µg/mL; with PRK [2], 33 µg/mL (≈ 73.3 µM); in the experiment on PRK [3], 63 µg/mL (≈ 140 µM); with PRK [4], 10 µg/mL (≈ 22.2 µM); in the experiment on PRK [5], 44 µg/mL (≈ 97.7 µM). Further, in the experiment with PRK [6], the IC50 was found to be 13 µg/mL (≈ 28.9 µM).

Turning to `CC(C)(C)C#Cc1cn([C@H]2C[C@H](O)[C@@H](CO)O2)c(=O)[nH]c1=O`, the IC50 in the experiment with L1210 [1] worked out at 287 µg/mL (≈ 931 µM); in the experiment on PRK [2], 4 µg/mL (≈ 13 µM); in the experiment with PRK [3], 19 µg/mL (≈ 61.6 µM); with PRK [4] it was 7 µg/mL (≈ 22.7 µM); with PRK [5] it was 2 µg/mL (≈ 6.49 µM); in the experiment on PRK [6], 6 µg/mL (≈ 19.5 µM).

With `C#Cc1cn([C@H]2C[C@H](O)[C@@H](CO)O2)c(=O)[nH]c1=O`, the IC50 came out at 0.09 µg/mL (≈ 0.357 µM) in the experiment with L1210 [1]; 0.5 µg/mL (≈ 1.98 µM) in the experiment with PRK [2]; 1 µg/mL (≈ 3.96 µM) in the experiment on PRK [3]; 0.1 µg/mL (≈ 0.396 µM) in the experiment on PRK [4]; 0.05 µg/mL (≈ 0.198 µM) with PRK [5]; 3 µg/mL (≈ 11.9 µM) in the experiment with PRK [6].

For the molecule `CCCCC#Cc1cn([C@H]2C[C@H](O)[C@@H](CO)O2)c(=O)[nH]c1=O`, the IC50 in the experiment with L1210 [7] came to 47 µg/mL (≈ 152 µM); in the experiment on L1210 [1] it was 1000 µg/mL (≈ 3240 µM); in the experiment on PRK [2], 108 µg/mL (≈ 350 µM); in the experiment on PRK [3] it was 350 µg/mL (≈ 1140 µM); in the experiment with PRK [4], 45 µg/mL (≈ 146 µM); in the experiment on PRK [5] it was 59 µg/mL (≈ 191 µM). In addition, the IC50 in the experiment with PRK [6] was found to be 45 µg/mL (≈ 146 µM).

With `O=c1[nH]c(=O)n([C@H]2C[C@H](O)[C@@H](CO)O2)cc1/C=C/Br` [BRIVUDINE], the IC50 came to 0.001 µg/mL (≈ 0.003 µM) in the experiment with L1210 [1]; 0.007 µg/mL (≈ 0.021 µM) in the experiment with PRK [2]; 2.5 µg/mL (≈ 7.5 µM) in the experiment with PRK [3]; 5 µg/mL (≈ 15 µM) with PRK [4]; 25 µg/mL (≈ 75 µM) in the experiment with PRK [5]; 90 µg/mL (≈ 270 µM) with PRK [6].

Take `O=c1[nH]c(=O)n([C@H]2C[C@H](O)[C@@H](CO)O2)cc1C#CCCCO`: the IC50 in the experiment on L1210 [1] was 280 µg/mL (≈ 902 µM); in the experiment with PRK [2] it was above 400 µg/mL; in the experiment on PRK [3], above 400 µg/mL; in the experiment on PRK [4] it was 125 µg/mL (≈ 403 µM); in the experiment with PRK [5], above 156 µg/mL; in the experiment on PRK [6], above 200 µg/mL.

With `CCCCCC#Cc1cn([C@H]2C[C@H](O)[C@@H](CO)O2)c(=O)[nH]c1=O`, the IC50 in the experiment on L1210 [7] was 45 µg/mL (≈ 140 µM); with L1210 [1], 219 µg/mL (≈ 679 µM); in the experiment with PRK [2], above 400 µg/mL; with PRK [3], above 400 µg/mL; in the experiment with PRK [4], 70 µg/mL (≈ 217 µM); in the experiment with PRK [5], 33 µg/mL (≈ 102 µM). In addition, the IC50 with PRK [6] turned out to be 9 µg/mL (≈ 27.9 µM).

As to `CC#Cc1cn(C2O[C@H](CO)[C@@H](O)[C@@H]2O)c(=O)[nH]c1=O` (some centres not stated), the IC50 was above 1000 µg/mL with L1210 [7]; 36 µg/mL (≈ 128 µM) in the experiment on L1210 [1]; 20 µg/mL (≈ 70.9 µM) in the experiment with PRK [2]; 50 µg/mL (≈ 177 µM) in the experiment with PRK [3]; 200 µg/mL (≈ 709 µM) in the experiment with PRK [4]; above 100 µg/mL in the experiment on PRK [5]. Further, the IC50 with PRK [6] was 92 µg/mL (≈ 326 µM).

In the case of `O=c1[nH]c(=O)n([C@H]2C[C@H](O)[C@@H](CO)O2)cc1C#CCO`, the IC50 was above 1000 µg/mL in the experiment with L1210 [1]; 36 µg/mL (≈ 128 µM) in the experiment on PRK [2]; 37 µg/mL (≈ 131 µM) in the experiment with PRK [3]; 10 µg/mL (≈ 35.4 µM) with PRK [4]; 8 µg/mL (≈ 28.3 µM) in the experiment on PRK [5]; 68 µg/mL (≈ 241 µM) in the experiment with PRK [6].

On to `CC(C)(C)C#Cc1cn(C2O[C@H](CO)[C@@H](O)[C@H]2O)c(=O)[nH]c1=O` (some centres not stated), for which the IC50 in the experiment on L1210 [7] is above 1000 µg/mL; in the experiment with PRK [2], above 400 µg/mL; with PRK [3], above 400 µg/mL; with PRK [4], above 400 µg/mL; with PRK [5], above 400 µg/mL; in the experiment with PRK [6] it was above 400 µg/mL.

`O=c1[nH]c(=O)n([C@H]2C[C@H](O)[C@@H](CO)O2)cc1C#CCCO`: the IC50 in the experiment on L1210 [1] is above 1000 µg/mL; in the experiment with PRK [2], 18 µg/mL (≈ 60.8 µM); in the experiment on PRK [3] it was 47 µg/mL (≈ 159 µM); in the experiment with PRK [4], 10 µg/mL (≈ 33.8 µM); in the experiment with PRK [5], 13 µg/mL (≈ 43.9 µM); in the experiment with PRK [6], 73 µg/mL (≈ 246 µM).

As for `CCCCCCc1cn([C@H]2C[C@H](O)[C@@H](CO)O2)c(=O)[nH]c1=O`, the IC50 in the experiment with L1210 [1] came to 301 µg/mL (≈ 964 µM); with PRK [2], 400 µg/mL (≈ 1280 µM); in the experiment with PRK [3] it was 350 µg/mL (≈ 1120 µM); in the experiment on PRK [4], 300 µg/mL (≈ 960 µM); in the experiment with PRK [5], 52 µg/mL (≈ 166 µM); in the experiment with PRK [6], 7 µg/mL (≈ 22.4 µM).

For the molecule `CCCC#Cc1cn([C@H]2C[C@H](O)[C@@H](CO)O2)c(=O)[nH]c1=O`, the IC50 was above 1000 µg/mL in the experiment with L1210 [1]; 4 µg/mL (≈ 13.6 µM) with PRK [2]; 90 µg/mL (≈ 306 µM) in the experiment with PRK [3]; 7 µg/mL (≈ 23.8 µM) in the experiment on PRK [4]; 3 µg/mL (≈ 10.2 µM) in the experiment on PRK [5]; 9 µg/mL (≈ 30.6 µM) in the experiment with PRK [6].

Regarding `CCC#Cc1cn(C2O[C@H](CO)[C@@H](O)[C@@H]2O)c(=O)[nH]c1=O` (some centres not stated), the IC50 in the experiment on L1210 [7] was above 1000 µg/mL; in the experiment with L1210 [1], above 1000 µg/mL; with PRK [2], 200 µg/mL (≈ 675 µM); in the experiment on PRK [3], above 400 µg/mL; with PRK [4] it was above 400 µg/mL; in the experiment with PRK [5], 215 µg/mL (≈ 726 µM). Besides, the IC50 in the experiment with PRK [6] is 120 µg/mL (≈ 405 µM).

On to `O=c1[nH]c(=O)n([C@H]2C[C@H](O)[C@@H](CO)O2)cc1I` [IDOXURIDINE], for which the IC50 in the experiment with L1210 [1] turned out to be 61 µg/mL (≈ 172 µM); with PRK [2], 0.15 µg/mL (≈ 0.424 µM); in the experiment on PRK [3], 0.3 µg/mL (≈ 0.847 µM); with PRK [4], 0.2 µg/mL (≈ 0.565 µM); in the experiment on PRK [5] it was 0.12 µg/mL (≈ 0.339 µM); in the experiment with PRK [6], 1.5 µg/mL (≈ 4.24 µM).

With `CCCC/C=C\c1cn([C@H]2C[C@H](O)[C@@H](CO)O2)c(=O)[nH]c1=O`, the IC50 in the experiment with L1210 [7] is 39 µg/mL (≈ 126 µM); with L1210 [1], 361 µg/mL (≈ 1160 µM); in the experiment on PRK [2], above 400 µg/mL; with PRK [3] it was above 200 µg/mL; with PRK [4] it was above 400 µg/mL; in the experiment with PRK [5] it was 34 µg/mL (≈ 110 µM). The IC50 in the experiment with PRK [6] amounted to 5 µg/mL (≈ 16.1 µM).

For `CC#Cc1cn([C@H]2C[C@H](O)[C@@H](CO)O2)c(=O)[nH]c1=O`, the IC50 in the experiment with L1210 [1] was 164 µg/mL (≈ 616 µM); with PRK [2], 0.3 µg/mL (≈ 1.13 µM); with PRK [3] it was 0.7 µg/mL (≈ 2.63 µM); with PRK [4], 0.4 µg/mL (≈ 1.5 µM); in the experiment on PRK [5] it was 0.7 µg/mL (≈ 2.63 µM); in the experiment on PRK [6] it was 3 µg/mL (≈ 11.3 µM).

For `O=c1[nH]c(=O)n([C@H]2C[C@H](O)[C@@H](CO)O2)cc1C#Cc1ccccc1`, the IC50 in the experiment with L1210 [7] was 120 µg/mL (≈ 365 µM); in the experiment with L1210 [1], 494 µg/mL (≈ 1500 µM); with PRK [2] it was above 400 µg/mL; with PRK [3], above 400 µg/mL; in the experiment with PRK [4], above 400 µg/mL; with PRK [5] it was 77 µg/mL (≈ 235 µM). Moreover, in the experiment with PRK [6], the IC50 worked out at 23 µg/mL (≈ 70.1 µM).
